Screening data: PubChem BioAssay, several laboratories
PvdQ acylase – blocks Pseudomonas aeruginosa PvdQ acylase activity; purified PvdQ acylase, fluorescence plate reader; inhibition, % at 10 µM; 340,000 tested, 0.063% active; in the data active = inhibition above about 30%, passing the limit was not always enough;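 note: 0% = vehicle neutral wells and 100% = reference inhibitor wells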
RAD54 inh – blocks human RAD54 Holliday junction branch migration. 360,000 tested, 0.14% active. inhibition, % at 10.4 µM. FAM/BHQ fluorescence. Q92698;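 active = mean normalized replicate activity at least 40 and at least half of replicates scoring 40 or more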;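 note: 0% = median of neutral control wells and 100% = median of positive control wells; inhibitors cause a drop in the FAM fluorescence signal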
Target sequence (Q92698 whole entry, looked up): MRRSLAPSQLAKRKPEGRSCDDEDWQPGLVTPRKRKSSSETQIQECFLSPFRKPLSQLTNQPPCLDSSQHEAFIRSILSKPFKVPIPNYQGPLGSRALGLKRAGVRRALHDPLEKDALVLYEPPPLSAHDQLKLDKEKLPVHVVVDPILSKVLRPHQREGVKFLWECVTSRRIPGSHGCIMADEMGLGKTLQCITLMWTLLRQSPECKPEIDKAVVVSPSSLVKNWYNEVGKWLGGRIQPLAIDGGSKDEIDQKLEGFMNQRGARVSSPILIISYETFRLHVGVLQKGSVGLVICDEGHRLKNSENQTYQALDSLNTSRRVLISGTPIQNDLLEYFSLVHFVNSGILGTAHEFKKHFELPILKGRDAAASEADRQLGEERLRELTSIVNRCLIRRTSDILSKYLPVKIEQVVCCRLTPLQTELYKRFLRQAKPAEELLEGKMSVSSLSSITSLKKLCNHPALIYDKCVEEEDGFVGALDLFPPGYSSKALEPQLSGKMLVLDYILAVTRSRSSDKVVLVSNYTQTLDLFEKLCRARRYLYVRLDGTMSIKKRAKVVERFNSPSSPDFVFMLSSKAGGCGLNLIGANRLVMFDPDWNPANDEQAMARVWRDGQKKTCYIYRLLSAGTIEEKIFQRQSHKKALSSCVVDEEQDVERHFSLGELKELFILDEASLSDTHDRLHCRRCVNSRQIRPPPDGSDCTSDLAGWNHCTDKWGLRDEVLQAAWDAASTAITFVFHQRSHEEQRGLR
FID counter – counter-screen for HCV NS3 helicase inhibitors: DNA intercalator displacement. DNA fluorescent intercalator displacement, fluorescence. inhibition, % at 7.9 µM. 290,000 tested, 0.17% active. AID 1845; in the data active = inhibition above about 37%;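 note: 0% = vehicle and 100% = reference compound; higher means more ethidium bromide displaced from hairpin DNA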
VIM-2 inh – blocks Pseudomonas aeruginosa VIM-2 metallo-beta-lactamase. inhibition, % at 5.6 µM. purified VIM-2, nitrocefin hydrolysis, epi-absorbance fluorescence. 290,000 tested, 0.89% active;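 active = inhibition above the mean of all tested compounds plus 3 SD, cutoff set per screening run, cut at about 7.5% in these data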;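 note: red hydrolysis product quenches plate fluorescence so inhibitors raise well fluorescence; 0% = enzyme with DMSO and 100% = DMSO without enzyme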
IMP-1 inhibitor – inhibitors of Pseudomonas aeruginosa IMP-1 metallo-beta-lactamase | 290,000 tested, 0.45% active | purified IMP-1, nitrocefin hydrolysis, epi-absorbance fluorescence | inhibition, % at 5.6 µM;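 active = inhibition above the mean plus 3 SD of all compounds in the same screening run, cut at about 4.5% in these data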;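 note: 0% = IMP-1 with DMSO and 100% = DMSO wells lacking enzyme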
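System – purified recombinant IMP-1 beta-lactamase · Input – IMP-1 dispensed at 0.2 nM · Timing – 15 min preincubation plus 25 min reaction at 25 °C · Signal – Epi-absorbance fluorescence, 480 nm excitation, 530 nm emission · Measure – percent IMP-1 inhibition derived from blank-referenced optical density · Controls – Enzyme-plus-DMSO low control, enzyme-free DMSO high control · Replication – singlicate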
Numbers without * were called inactive; u = inconclusive; x = no result given. Hits are enriched below; roughly 1% of the tested compounds scored in any of these assays.

SMILES | PvdQ acylase | RAD54 inh | FID counter | VIM-2 inh | IMP-1 inhibitor
CCCC(=O)C1C(=O)CC(C)(C)C(c2cc(C)no2)C1=O (stereo not given) | 7 | 5 | -3 | -2 | -4
N#CC(c1cccc(Cl)c1)c1ncc(C(F)(F)F)cc1Cl (stereo not given) | 52* | 3 | -7 | -1 | -1
Cc1oc2c(C)c3oc(=O)c(CCC(=O)NCCCN4CCOCC4)c(C)c3cc2c1C | -12 | 22 | 13 | 5 | -2
CCn1c(=O)c2cc(C(=O)NCCC(C)C)sc2c2ccccc21 | -1 | -5 | -22 | 5 | -2
CC(C)N1CCc2c(sc(NC(=O)c3ccco3)c2C(N)=O)C1 | 7 | 31 | 9 | 2 | 4
CCS(=O)(=O)NCC[C@H]1CC[C@H](NC(=O)C2CCCC2)[C@@H](CO)O1 | x | 2 | x | x | x
CCN1CCCC1CNc1ncnc2c1[nH]c1ccc(Cl)cc12 (stereo not given) | -7 | 31 | 28 | 12* | 2
CCCC(=O)Nc1ccc2c(c1)C(=O)N(C)C[C@H](OC)[C@H](C)CN(Cc1nccs1)[C@@H](C)CO2 | x | -15 | x | x | x
Cc1cccn2c(=O)c3cc(C(=O)NCc4ccco4)c(=N)n(CCOCCO)c3nc12 | -19 | 73* | 5 | 4 | 0
O=c1c(O)cccc2cc(O)c(O)c(O)c12 | 4 | x | -5 | 5 | 7.7*
O=C(C[C@@H]1CC[C@H]2[C@@H](COC[C@@H](O)CN2CC2CCCCC2)O1)NCC1CC1 | x | 1 | x | x | x
Cn1c(C(=O)NC2CCCCC2)cc2c(=O)n(C)c3ccccc3c21 | -13 | 8 | -10 | 1 | -5
Cc1cccc2c3nc4ccccc4nc3n(C)c12 | -4 | 25 | -21 | 9.7* | -3
Cc1ccc(NC(=S)N(CCCN(C)C)Cc2cc3cc4c(cc3[nH]c2=O)OCO4)c(C)c1 | -1 | x | 44* | -1 | -3
C[C@H](CO)N1C[C@H](C)[C@@H](CN(C)CC2CC2)OCCCC[C@H](C)Oc2ccc(NC(=O)c3ccncc3)cc2C1=O | x | 7 | x | x | x
C[C@H]1CN([C@@H](C)CO)C(=O)c2c(c3ccccc3n2C)-c2ccccc2CO[C@@H]1CN(C)C(=O)Nc1ccccc1 | x | 0 | x | x | x
O=C(CCCn1c(=S)[nH]c2cc3c(cc2c1=O)OCO3)NCc1ccccc1Cl | -9 | -1 | -12 | -4 | 14*
CCN1CCN(c2ccc(NC(=O)c3ccc4c(c3)[nH]c(=O)n4Cc3ccc(OC)cc3)cc2)CC1 | -12 | x | 10 | 11* | -2
O=CN(c1ccccc1)c1ccc2ccccc2c1 | 79* | x | -3 | -3 | -2
CN(c1ccccc1)c1ccc(/C=C(\CCC(=O)O)c2nc3ccccc3s2)cc1[N+](=O)[O-] | 4 | x | -19 | 1 | -3
COc1ccc(Nc2nc(-c3ccncc3)nc3ccccc23)cc1 | -11 | -8 | -23 | 11* | -2
CCOc1ccc(/C(O)=C2/C(=O)C(=O)N(c3nc(C)c(C)s3)C2c2ccco2)cc1 (stereo not given) | -9 | 3 | 5 | 2 | 5.5*
CO[C@@H]1CN(C)C(=O)c2cc(NS(C)(=O)=O)ccc2OC[C@H](C)N(C(=O)C2CCCCC2)C[C@H]1C | x | 6 | x | x | x
Cc1c(OC(C(=O)O)c2ccccc2)ccc2c3c(c(=O)oc12)CCC3 (stereo not given) | -13 | 2 | -21 | 7.7* | -2
Cc1nc2c(C)c(C)c(C)c(C)c2nc1C | x | -6 | -1 | 0 | 0
SMILES | PvdQ acylase | RAD54 inh | FID counter | VIM-2 inh | IMP-1 inhibitor
N#Cc1ccccc1Cn1c(=O)n(-c2ccc(CC(=O)NCc3ccco3)cc2)c(=O)c2sccc21 | -5 | -9 | -22 | 0 | -2
COc1ccc(NC(=O)CCC(=O)Nc2nnc(C(F)(F)F)s2)c(OC)c1 | -4 | 7 | -3 | -3 | 4.9*
CNc1ccc(Br)cc(C(=O)/C=C/c2cccc(OC)c2OC)c1=O | 20 | -7 | -28 | 1 | 6.5*
COC(=O)Cn1c2nc3ccccc3nc2c2cccc(C)c21 | 10 | 9 | -21 | 1 | -2
COc1cccc2sc3ccc(C#CC4(N)CCCCC4)cc3c(=O)c12 | -17 | u | 6 | 9.0* | -2
O=C(Nc1cccnc1)/C(N=Nc1cccnc1)=C(\O)c1ccccc1 | -8 | x | -24 | 10* | -4
CSc1nnc(C)c(/C=C/Nc2ccc(F)cc2)n1 | 12 | -4 | 2 | -2 | -1
COc1cccc(C(=O)N2CCN(Cc3ccccc3Br)CC2)c1 | 3 | 2 | -26 | 1 | 7.4*
CN1c2ccccc2C(O)=C(C(=O)Nc2ccccc2)S1(=O)=O | 6 | -13 | 5 | -3 | -1
O=c1cc[nH]c2c1ccc1c(=O)cc[nH]c12 | -6 | -13 | -3 | -1 | -2
COc1cc(Nc2nc(-c3ccccc3)c3cc(C)ccc3n2)cc(OC)c1OC | -8 | 1 | -4 | 0 | -3
Cc1ccc(-c2nc(C(=O)NCCCN3CCOCC3)cc3c2[nH]c2ccccc23)cc1 | -12 | 30 | 10 | 1 | -3
COc1cccc(S(=O)(=O)N[C@@H]2CC[C@@H](CCn3cc(-c4ccccc4OC)nn3)O[C@@H]2CO)c1 | x | 2 | x | x | x
O=C(COC(=O)CCN1C(=O)/C(=C\C=C\c2ccccc2)SC1=S)Nc1ccc(Br)cc1 | 5 | x | -4 | -3 | 5.5*
O=C(CCCn1cnc([N+](=O)[O-])n1)Nc1cccc2ccccc12 | -5 | 1 | 16 | 1 | 37*
O=C1/C(=C/c2ccncc2)SC(=S)N1Cc1ccccc1 | -4 | x | -3 | 1 | 6.2*
CO[C@H]1CN(C)C(=O)c2ccc(NS(=O)(=O)c3ccccc3)cc2OC[C@@H](C)NC[C@H]1C | x | 2 | x | x | x
O=C(C[C@@H]1CC[C@H]2[C@@H](COC[C@H](O)CN2Cc2cc(F)ccc2F)O1)N[C@@H]1CCN(Cc2ccccc2)C1 | x | 6 | x | x | x
O=C(NCCc1ccccc1)c1ccc2c(=O)[nH]c3c(C(=O)NCC4CCCO4)sc(=S)n3c2c1 (stereo not given) | -5 | 2 | 49* | 1 | -2
CC(C)CC#Cc1cnc2c(c1)C(=O)N([C@@H](C)CO)C[C@@H](C)[C@@H](CN(C)C(=O)c1cnccn1)O2 | x | -16 | x | x | x
O=c1c2c(-c3ccccc3)csc2nc2c3ccccc3c(NCCN3CCOCC3)nn12 | -23 | x | 31 | 6 | 0
OC(COc1cccc2ccccc12)CN1CCN(c2ccccc2)CC1 (stereo not given) | 2 | -1 | 11 | -3 | -2
O=C1N(c2ccccc2)C[C@@H]2C[C@@H](c3cc4ccccc4o3)N3CCC[C@@]123 | 42* | x | -23 | 0 | -1
CN1CCN(C(=O)C[C@H]2CC[C@H]3[C@@H](COC[C@@H](O)CN3S(=O)(=O)c3cccc(F)c3)O2)CC1 | x | -12 | x | x | x
CC1CCN(S(=O)(=O)c2cn(CC(=O)Nc3ccc(OC(F)(F)F)cc3)cn2)CC1 | 7 | -5 | -4 | -3 | 8.8*
C[C@H]1CN([C@@H](C)CO)C(=O)c2cc(C#CC3CCCC3)cnc2O[C@@H]1CN(C)C(=O)C1CCCCC1 | x | -7 | x | x | x
Fc1ccccc1-c1nnc2ccc3ccccc3n12 | -11 | 3 | -7 | -2 | 4.8*
COc1ccc(S(=O)(=O)Nc2ccc3c(c2)C(=O)N([C@H](C)CO)C[C@@H](C)[C@@H](CN(C)C(=O)Nc2ccc(C(F)(F)F)cc2)OCCCC[C@@H](C)O3)cc1 | x | -12 | x | x | x
